Screening data: PubChem, several laboratories
Sampled rows, rich in hits. Any-hit rate of the full collection: about 1.7%.
T cell HTS: T cell immune modulation candidate | 2C CD8+ T cell-vesicle binding, flow cytometry; hits give low values | response (vesicle binding), % at 7 µM | hit rate 0.068% among 330,000 | AID 2052;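 active = response, share of CD8 T cells binding vesicles, and their 90th percentile fluorescence all below set limits, cut at about 80% in these data, passing the limit was not always enough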;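 also: values below 100% mean blocked vesicle binding to the CD8+ T cells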
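Test system: purified 2C TCR transgenic mouse naive CD8+ T cells. Probe or stimulus: QL9-peptide-loaded Drosophila micro-vesicles bearing Ld, ICAM-1 and B7-1. Incubation: binding step 1.5 h, 37 °C, antibody labelling 20 min, ice. Measured by: flow cytometry of vesicle-bound cells.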
JMJD2C inh: inhibitors of human GASC-1 (JMJD2C) demethylase; hit rate 0.069% among 330,000; inhibition, % at 2.35 µM; Q9H3R0; GST-JMJD2C(1-420) H3K9me3 demethylation, DELFIA europium;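 active = more than half of a compound's replicate wells show inhibition beyond 50%, single wells judged on their own value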;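 also: signal counts dimethyl H3K9 product captured on neutravidin plate; 0% = median of DMSO wells and 100% = 0.3 times that DMSO median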
PP1 inh: blocks human PP1-alpha phosphatase, a PP5 counter-screen. hit rate 0.9% among 320,000. purified PP1alpha, OMFP fluorescence. inhibition, % at 6.7 µM;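 active = inhibition above the mean inhibition of all tested compounds plus 3 SD, computed separately for each screening campaign, cut at about 15% in these data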
m5-HT2A agonist: agonists of mouse serotonin 5-HT2A receptor (HTR2A). CHO-K1 mHTR2A beta-arrestin complementation, luminescence; percent of 30 µM serotonin response. activation, % at 7.6 µM. hit rate 0.66% among 360,000;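 active = activation above a run cutoff, the mean activation of all tested compounds plus 3 SD, cut at about 14% in these data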;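 also: 0% = plate median of compound wells and 100% = 30 µM serotonin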
Target sequence (P35363 whole entry, looked up): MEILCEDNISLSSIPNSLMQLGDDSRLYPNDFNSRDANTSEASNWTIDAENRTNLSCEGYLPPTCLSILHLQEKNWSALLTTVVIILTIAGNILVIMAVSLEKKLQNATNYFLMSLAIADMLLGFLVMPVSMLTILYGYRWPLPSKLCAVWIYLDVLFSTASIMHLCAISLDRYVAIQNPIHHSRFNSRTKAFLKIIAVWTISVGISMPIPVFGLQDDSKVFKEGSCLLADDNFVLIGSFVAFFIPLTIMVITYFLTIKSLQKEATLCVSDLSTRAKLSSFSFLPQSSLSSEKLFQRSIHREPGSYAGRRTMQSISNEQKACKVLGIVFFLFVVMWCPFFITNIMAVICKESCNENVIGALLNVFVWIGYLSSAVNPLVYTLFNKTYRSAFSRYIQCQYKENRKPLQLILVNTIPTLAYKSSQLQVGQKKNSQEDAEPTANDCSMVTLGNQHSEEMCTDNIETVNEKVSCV
PP5 inh: blocks human protein phosphatase 5 activity; P53041; purified PP5c, OMFP substrate fluorescence; inhibition, % at 6.7 µM; hit rate 0.18% among 320,000; AID 1987;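 active = inhibition above the campaign's mean inhibition across all tested compounds plus 3 SD, cut at about 9.5% in these data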;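 also: 0% = DMSO only and 100% = 100 µM cantharidin control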
PP1 inh confirm: confirmation of human PP1 phosphatase inhibitors. shares compounds with PP1 inh. purified PP1alpha, OMFP substrate fluorescence. inhibition, % at 6.7 µM. hit rate 52% among 1,900. AID 2358;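 active = mean PP1 inhibition above a set limit taken from the earlier primary screen, cut at about 15% in these data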
PP5 inh counter: PP5 phosphatase inhibition, counter-screen for PP1 inhibitors; inhibition, % at 6.7 µM; shares compounds with PP1 inh; hit rate 4% among 1,900; purified PP5c, OMFP fluorescence;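 active = mean PP5 inhibition over triplicate wells above about 9.5% taken from the earlier PP1 screen, limit read from the data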
Starred values were filed as active, the others as inactive; i = inactive; · = not tested or not shown.

SMILES | T cell HTS | JMJD2C inh | PP1 inh | m5-HT2A agonist | PP5 inh | PP1 inh confirm | PP5 inh counter
C=CCn1c(C)cc(C2=NNC(=Nc3ccc(C)cc3)SC2)c1C | 210 | -2 | 8 | 6 | -1 | · | ·
Cc1cnc(C(=O)OCC(=O)NC(C)c2ccccc2)cn1 (configuration not stated) | 258 | 9 | · | 10 | · | · | ·
O=C(CN1C(=O)/C(=C\C=C\c2ccccc2)SC1=S)Nc1ccc(F)cc1 | 495 | -5 | 23* | -2 | -3 | 13 | -2
Cc1ccc(S(=O)(=O)n2ccc3c(OCCOCCNCc4ccc(F)cc4)cccc32)cc1 | 241 | 6 | 18* | -16 | 3 | -1 | 2
COc1cc(NC(=O)c2cnc(N)s2)cc(C(=O)Nc2cccc(C(F)(F)F)c2)c1 | 529 | -14 | 32* | -5 | 7 | 34* | 1
COc1ccc(Br)cc1S(=O)(=O)n1nc(C)cc1C | 323 | -3 | -1 | -7 | 1 | · | ·
COC(=O)c1cc(S(=O)(=O)N2CCOCC2)c(Cl)cc1N1CCOCC1 | 381 | 0 | 1 | 13 | 1 | · | ·
COc1ccc(-n2c(=O)c3c4c(sc3n(CC(=O)NCC3CCCO3)c2=O)CN(C(C)=O)CC4)cc1OC (configuration not stated) | · | · | · | 2 | · | · | ·
O=C(NNC(=O)c1cc(S(=O)(=O)N2CCOCC2)ccc1Cl)c1ccc(F)cc1 | · | · | · | 8 | · | · | ·
O=C(O)c1ccc(NC2=C(N3CCOCC3)C(=O)c3ccccc3C2=O)cc1 | 383 | -6 | -1 | 0 | 8 | · | ·
C/C(CC(=O)Nc1ccc(OCc2ccccc2)cc1)=N\NC(=O)C(=O)Nc1cccc(C)c1 | 344 | -1 | 18* | -2 | -2 | 0 | -6
C#CCOCCOCCOCCNc1nc(N2CCN(C(=O)CCCCCCCCCCNC(=O)[C@@H](CCSC)n3cc(CCO)nn3)CC2)nc(N2CCN(C(=O)CCCCCCCCCCNC(=O)[C@H](CCC(=O)O)n3cc(CCCCCN)nn3)CC2)n1 | 745 | -2 | 18* | -5 | 3 | 37* | 4
CCN(Cc1ccccc1)C(=O)Cn1c(=O)n(CCC(=O)N2CCCCC2)c(=O)c2sccc21 | 663 | 14 | 0 | 4 | -1 | · | ·
CC(Sc1nnc(-c2ccc(Cl)cc2)n1N)C(=O)NCC1CCCO1 (configuration not stated) | 433 | 0 | -6 | 2 | 0 | · | ·
CC1=NN(c2ccccc2)C(=O)/C1=C/c1c(O)n(-c2ccc(F)c(Cl)c2)[nH]c1=O | 251 | 12 | 18* | · | 10* | 9 | 0
CC(C)=CC(=O)N1CCCC(N2CCN(c3ccccc3C)CC2)C1 (configuration not stated) | 155 | 2 | 2 | -11 | 2 | · | ·
CC(C)C(C(=O)O)N1C(=O)/C(=C/C=C/c2ccco2)SC1=S (configuration not stated) | 491 | 4 | 20* | -3 | 1 | 14 | -3
CN(CC(=O)Nc1ccc(N2CCOCC2)cc1)C(=O)CCc1ccccc1Cl | 279 | 5 | -4 | -4 | -2 | · | ·
N=c1c2c(-c3ccccc3)c(-c3ccccc3)n(Cc3ccco3)c2ncn1Cc1ccccc1 | 296 | -15 | 28* | -2 | 1 | 1 | -1
COc1ccc(OC)c(NC(=O)Nc2nc(C(N)C(C)C)cs2)c1 (configuration not stated) | · | · | · | -3 | · | · | ·
COc1ccc(NS(=O)(=O)c2cccc(C(=O)NNC(=O)CNC(=O)c3ccccc3F)c2)cc1 | 334 | 119 | 0 | 0 | 1 | · | ·
O=C(O)c1c[nH]c2ccc(S(=O)(=O)N3CCN(c4ccc(F)cc4)CC3)cc2c1=O | 200 | 5 | 44* | 9 | 0 | 32* | -4
C=C(C)C(=O)Nc1cccc(C2=NOC3(C2)C[C@@H](C(N)=O)N(C(=O)c2cc([N+](=O)[O-])cc([N+](=O)[O-])c2)C3)c1 (some centres not stated) | 202 | -2 | 3 | -3 | 5 | · | ·
CCOC(=O)c1sc(N2N=C(C)/C(=C\c3ccc(OCC(=O)OC)cc3)C2=O)nc1C | 968 | -6 | 24* | 2 | 1 | 8 | 1
Nc1cccc(Nc2nc(OC(C(F)(F)F)C(F)(F)F)nc(OC(C(F)(F)F)C(F)(F)F)n2)c1 | 286 | 2 | 18* | 2 | 19* | 16* | 15*
SMILES | T cell HTS | JMJD2C inh | PP1 inh | m5-HT2A agonist | PP5 inh | PP1 inh confirm | PP5 inh counter
COc1cccc(-c2cc(C(=O)Nc3cnn(Cc4ccccc4C)c3)no2)c1 | 562 | -5 | 8 | -2 | 0 | · | ·
CCCCN(C(=O)c1cccc(-n2cccc2)c1)c1c(N)n(Cc2ccccc2)c(=O)[nH]c1=O | 202 | -14 | 34* | 3 | 2 | 0 | -6
O=c1[nH]c(C2CCN(S(=O)(=O)c3ccc(C(F)(F)F)cc3)CC2)nc2c1nnn2Cc1ccc(F)cc1 | 188 | -11 | 19* | -2 | 6 | 5 | 5
CCOC(=O)c1c(C)[nH]c(C(=O)OCC(=O)NCc2ccc(C)cc2)c1C | i | 4 | 19* | -1 | 1 | 12 | -5
O=C(N/N=C/c1ccc(O)c(O)c1O)/C(=C/c1ccc([N+](=O)[O-])cc1)NC(=O)c1ccccc1 | 282 | -4 | 32* | -4 | 2 | 36* | -2
COC(=O)c1c(-c2ccc(C(C)(C)C)cc2)csc1NC(=O)C1C2CCC(O2)C1C(=O)O (configuration not stated) | 183 | 9 | -1 | 1 | 7 | · | ·
COc1ccc(-c2cc(C(=O)NCCN3CCOCC3)no2)cc1OC | 376 | -3 | 32* | 2 | 2 | -4 | -1
Cc1nn(CC(=O)Nc2ccc3c(c2)nc(CCN2CCCCC2)n3C)c(=O)c2ccccc12 | 104 | 9 | -2 | -4 | 1 | · | ·
CC(C)N(C(=O)Cn1cc(SCC(N)=O)c2ccccc21)C(C)C | 288 | -1 | -4 | -2 | 0 | · | ·
CCN(C(=O)CSc1nc2ccccc2o1)C1CCS(=O)(=O)C1 (configuration not stated) | 429 | -11 | -8 | 3 | -1 | · | ·
Cc1ccc(-n2nc3c(c2NC(=O)/C=C\c2ccc4c(c2)OCO4)CSC3)c(C)c1 | 695 | 6 | 14 | 1 | 1 | · | ·
COc1ccc(S(=O)(=O)Nc2cccc3c2O[C@H](CN(C)CC2CCCCC2)[C@@H](C)CN([C@H](C)CO)C3=O)cc1 | 168 | -7 | · | 3 | · | · | ·
Cc1ccc(CONS(=O)(=O)c2cc(C)ccc2C)cc1 | 288 | -3 | 1 | 1 | 2 | · | ·
